Data: PMC11995402 (ACS infectious diseases, 2025)
Converted amounts (≈) assume the structure as drawn. Like-named read-outs stand apart in the source and are kept apart here.

Columns and labels:
MYLK4 = biological target: T1, MYLK4 (Homo sapiens, UniProt Q86YV6); assay: SelectScreen kinase panel, MYLK4; type: biochemical; settings: 500 nM
T1 sequence (Q86YV6 1-388): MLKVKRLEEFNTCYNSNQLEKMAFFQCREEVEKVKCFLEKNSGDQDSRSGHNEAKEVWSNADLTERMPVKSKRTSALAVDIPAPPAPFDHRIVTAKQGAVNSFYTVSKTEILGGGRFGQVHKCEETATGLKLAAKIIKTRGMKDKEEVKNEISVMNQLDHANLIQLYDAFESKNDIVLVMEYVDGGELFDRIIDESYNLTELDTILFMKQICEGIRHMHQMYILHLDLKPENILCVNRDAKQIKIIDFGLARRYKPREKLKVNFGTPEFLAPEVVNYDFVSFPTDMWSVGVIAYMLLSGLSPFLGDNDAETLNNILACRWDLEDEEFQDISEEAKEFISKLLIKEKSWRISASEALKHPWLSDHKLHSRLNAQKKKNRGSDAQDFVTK

STK17A = biological target: T2, STK17A (Homo sapiens, UniProt Q9UEE5); assay: SelectScreen kinase panel, STK17A; type: biochemical; settings: 500 nM
T2 sequence (Q9UEE5 1-414): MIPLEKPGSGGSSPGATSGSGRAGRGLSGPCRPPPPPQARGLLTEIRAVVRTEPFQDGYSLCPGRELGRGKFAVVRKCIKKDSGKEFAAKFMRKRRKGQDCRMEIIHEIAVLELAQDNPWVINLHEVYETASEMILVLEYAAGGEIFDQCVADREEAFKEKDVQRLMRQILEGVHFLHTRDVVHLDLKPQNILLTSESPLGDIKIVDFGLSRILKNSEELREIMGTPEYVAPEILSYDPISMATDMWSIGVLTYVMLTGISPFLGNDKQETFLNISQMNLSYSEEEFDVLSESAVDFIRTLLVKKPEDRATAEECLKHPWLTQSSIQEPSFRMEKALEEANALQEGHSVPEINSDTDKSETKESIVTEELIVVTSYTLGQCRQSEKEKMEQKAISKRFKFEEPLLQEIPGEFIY

T. muris [1] = tested on: T. muris; design: species or system mice; settings: mouse, in vivo, po, 100 mg/kg/day
MDR1-MDCK II cells = settings: MDCK-MDR1
[2] = kinetic solubility in simulated gastric and intestinal fluid; type: physicochemical
MAPK15 (ERK7) = biological target: T3, MAPK15 (ERK7) (Homo sapiens, UniProt Q8TD08); assay: SelectScreen kinase panel, MAPK15; type: biochemical; settings: 500 nM
T3 sequence (Q8TD08 1-544): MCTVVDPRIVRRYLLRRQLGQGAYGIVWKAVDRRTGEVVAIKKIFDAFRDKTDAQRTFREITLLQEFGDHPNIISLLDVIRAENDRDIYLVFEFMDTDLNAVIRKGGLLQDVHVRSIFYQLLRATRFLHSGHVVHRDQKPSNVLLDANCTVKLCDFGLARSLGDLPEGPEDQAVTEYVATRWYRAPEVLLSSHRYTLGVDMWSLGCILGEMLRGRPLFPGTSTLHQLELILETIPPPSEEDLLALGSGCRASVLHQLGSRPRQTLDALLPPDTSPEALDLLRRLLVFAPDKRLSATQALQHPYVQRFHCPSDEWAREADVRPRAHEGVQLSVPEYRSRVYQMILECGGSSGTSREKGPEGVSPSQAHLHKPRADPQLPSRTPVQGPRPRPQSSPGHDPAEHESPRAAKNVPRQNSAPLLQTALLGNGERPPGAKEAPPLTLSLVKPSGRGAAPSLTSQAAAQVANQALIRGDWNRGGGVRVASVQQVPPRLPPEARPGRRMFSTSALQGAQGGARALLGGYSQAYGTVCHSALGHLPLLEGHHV

PIM-3 = PIM-3 (Homo sapiens, UniProt Q86V86); assay: SelectScreen kinase panel, PIM-3; type: biochemical; settings: 500 nM
T. muris [3] = assay: adult whipworm whole-worm motility inhibition assay; type: cell-based, Trichuris muris; settings: for IC50: motility
AAK1 = AAK1 (Homo sapiens, UniProt Q2M2I8); assay: SelectScreen kinase panel, AAK1; type: biochemical; settings: 500 nM
Chain of AAK1 (Q2M2I8 whole entry): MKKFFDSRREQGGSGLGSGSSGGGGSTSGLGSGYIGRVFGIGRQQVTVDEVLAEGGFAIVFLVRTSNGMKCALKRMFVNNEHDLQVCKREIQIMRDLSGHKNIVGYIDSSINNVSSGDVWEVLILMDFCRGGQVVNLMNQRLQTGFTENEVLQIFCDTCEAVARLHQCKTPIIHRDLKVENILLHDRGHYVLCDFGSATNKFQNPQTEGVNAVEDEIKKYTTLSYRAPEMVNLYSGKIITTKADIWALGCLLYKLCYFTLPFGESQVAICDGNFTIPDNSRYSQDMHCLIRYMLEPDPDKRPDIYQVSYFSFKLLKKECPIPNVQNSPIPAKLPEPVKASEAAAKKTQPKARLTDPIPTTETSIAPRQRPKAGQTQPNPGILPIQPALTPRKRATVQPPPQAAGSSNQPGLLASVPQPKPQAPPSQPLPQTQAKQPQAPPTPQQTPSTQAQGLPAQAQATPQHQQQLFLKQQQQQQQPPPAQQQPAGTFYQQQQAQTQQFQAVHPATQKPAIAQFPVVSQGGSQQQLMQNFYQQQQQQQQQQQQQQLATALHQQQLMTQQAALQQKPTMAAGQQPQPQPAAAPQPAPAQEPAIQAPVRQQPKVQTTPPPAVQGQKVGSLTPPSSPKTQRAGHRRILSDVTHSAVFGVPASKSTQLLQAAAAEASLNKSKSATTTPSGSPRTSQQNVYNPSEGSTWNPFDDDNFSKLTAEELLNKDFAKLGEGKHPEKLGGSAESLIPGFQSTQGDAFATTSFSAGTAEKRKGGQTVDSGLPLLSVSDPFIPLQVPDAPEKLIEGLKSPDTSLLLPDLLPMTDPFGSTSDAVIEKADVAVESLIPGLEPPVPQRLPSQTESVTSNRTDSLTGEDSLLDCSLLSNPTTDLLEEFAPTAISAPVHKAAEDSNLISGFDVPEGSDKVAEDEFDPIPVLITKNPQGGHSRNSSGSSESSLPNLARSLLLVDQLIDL

A. ceylanicum [4] = assay: in vivo efficacy in A. ceylanicum-infected hamsters; settings: 100 mg/kg/day for three days, oral
A. ceylanicum [5] = assay: adult hookworm whole-worm motility inhibition assay; type: cell-based, Ancylostoma ceylanicum; settings: motility
GSG2 (haspin) = biological target: T4, GSG2 (haspin) (Homo sapiens, UniProt Q8TF76); assay: SelectScreen kinase panel, GSG2; type: biochemical; settings: 500 nM
T4 sequence (Q8TF76 1-798): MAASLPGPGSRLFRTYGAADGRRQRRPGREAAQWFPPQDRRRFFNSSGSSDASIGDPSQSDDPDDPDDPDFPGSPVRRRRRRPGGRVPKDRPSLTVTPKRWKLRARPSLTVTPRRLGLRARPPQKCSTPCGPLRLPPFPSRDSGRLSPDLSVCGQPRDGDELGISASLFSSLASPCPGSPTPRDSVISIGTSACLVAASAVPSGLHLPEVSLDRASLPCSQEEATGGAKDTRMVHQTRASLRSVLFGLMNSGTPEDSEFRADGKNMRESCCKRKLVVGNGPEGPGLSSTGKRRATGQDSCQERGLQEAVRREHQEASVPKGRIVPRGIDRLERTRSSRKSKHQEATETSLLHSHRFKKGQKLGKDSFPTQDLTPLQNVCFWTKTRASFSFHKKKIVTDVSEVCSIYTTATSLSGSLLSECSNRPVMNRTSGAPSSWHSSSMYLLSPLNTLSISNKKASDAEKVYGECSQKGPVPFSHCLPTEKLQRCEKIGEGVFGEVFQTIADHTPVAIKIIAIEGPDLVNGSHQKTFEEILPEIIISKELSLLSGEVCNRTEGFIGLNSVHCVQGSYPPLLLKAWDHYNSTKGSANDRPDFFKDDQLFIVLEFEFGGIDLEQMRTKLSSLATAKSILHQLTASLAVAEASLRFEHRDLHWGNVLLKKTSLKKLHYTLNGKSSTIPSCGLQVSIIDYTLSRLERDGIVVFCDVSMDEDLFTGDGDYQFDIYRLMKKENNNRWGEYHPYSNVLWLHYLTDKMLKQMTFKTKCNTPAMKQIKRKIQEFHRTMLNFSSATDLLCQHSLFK

HepG2 cells = assay: HepG2 MTT viability assay; settings: read-out: HEPG2 cells CC50 μM (95% CI) 24 h; MTT viability, 24 h
whipworms = assay: whipworm motility recovery after drug removal; type: cell-based; settings: 60 μM for 24 h, motility recorded 4 and 24 h after removal
In short: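 Adult T. muris harvested 35 days post-inoculation from Stat6−/− mice, one worm per well in RPMI 1640 (pH 7.2) with 5% FBS, penicillin, streptomycin and amphotericin, at 37 °C and 5% CO2. Worms were exposed to test compound for 24 h, washed, and moved to fresh drug-free medium. Motility inhibition was scored relative to DMSO (0%) after exposure and again 4 and 24 h later.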

Compound: CN1CCCN(C(=O)c2cccc(-c3ccc(/C=C4/C(=O)Nc5ccc(Cl)cc54)o3)c2)CC1 [CX-6258]
- kinase inhibition MYLK4 (MYLK4): over 80%
- kinase inhibition STK17A (STK17A): over 80%
- health, vitality and body weight of treated animals (T. muris [1]): did not affect the visually observed health and vitality of treated animals, nor were any changes in body weight
- Rank Papp (MDR1-MDCK II cells): low
- mean Papp A to B (MDR1-MDCK II cells): 0.049 10^−6 cm/s
- mean Papp B to A (MDR1-MDCK II cells): 0.0897 10^−6 cm/s
- mean solution recovery % A to B (MDR1-MDCK II cells): 5.4%
- mean solution recovery % B to A (MDR1-MDCK II cells): 20.2%
- kinetic solubility μM ([2]; SGF (pH = 1.2)): 151 µM (≈ 69.8 µg/mL)
- kinetic solubility μg/mL ([2]; SGF (pH = 1.2)): 69.7 µg/mL (≈ 151 µM)
- times more soluble in SGF than in SIF ([2]; SGF pH 1.2 versus SIF pH 6.8): approximately 30 times
- kinetic solubility μM ([2]; SIF (pH = 6.8)): 5.05 µM (≈ 2.33 µg/mL)
- kinetic solubility μg/mL ([2]; SIF (pH = 6.8)): 2.33 µg/mL (≈ 5.04 µM)
- kinase inhibition MAPK15 (ERK7) (MAPK15 (ERK7)): over 80%
- kinase inhibition PIM-3 (PIM-3): over 80%
- worm motility inhibition (in words) (T. muris [3]; adult T. muris, 30 μM (Figure 1)): excellent inhibition
- motility inhibition (T. muris [3]; adult T. muris, 30 μM, relative to DMSO controls): 100%
- IC50 (T. muris [3]; read-out: T. muris IC50 μM (95% CI) 24 h, 24 h): 17.8 µM
- IC50 (T. muris [3]; read-out: T. muris IC50 μM (95% CI) 48 h, 48 h): 14.7 µM
- kinase inhibition AAK1 (AAK1): over 80%
- reduction of egg number or worm burden (in words) (A. ceylanicum [4]): did not reduce egg number or worm burden
- IC50 (A. ceylanicum [5]; read-out: A. ceylanicum IC50 μM (95% CI) 24 h, 24 h): 31.6 µM
- IC50 (A. ceylanicum [5]; read-out: A. ceylanicum IC50 μM (95% CI) 48 h, 48 h): 5.5 µM
- kinase inhibition GSG2 (haspin) (GSG2 (haspin)): over 80%
- CC50 (HepG2 cells): 37.5 µM
- recovery of whipworm motility after removing the drug (whipworms): no recovery in whipworm motility
